What was measured:
Cannabinoid receptor 2 [1] = target: Cannabinoid receptor 2 (Homo sapiens, UniProt P34972); experiment: Displacement of [3H]CP55940 from human […] CB2 receptor expressed in HEK293 cells; assay type: cell-based
In short: (§1)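 Competition binding against [3H]CP-55,940. CB1 membranes came from rat brain; CB2 membranes came from HEK293 cells expressing mouse or human CB2. Ki was taken from competition curves by nonlinear regression. Three independent experiments were run in duplicate, and Ki is the mean of the three.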

Cannabinoid receptor 2 [2] = target: Cannabinoid receptor 2 (Mus musculus, UniProt P47936); experiment: Displacement of [3H]CP55940 from mouse […] CB2 receptor expressed in HEK293 cells; assay type: cell-based; in short: as §1
Cannabinoid receptor 1 [3] = target: T1, Cannabinoid receptor 1 (Rattus norvegicus, UniProt P20272); experiment: Displacement of [3H]CP55940 from rat brain CB1 receptor; in short: as §1
[4] = Half life in mouse plasma; assay type: ADME, cell-free
In short: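 The compound was incubated in vitro with mouse plasma to test esterase hydrolysis to its acid metabolite. Half-life of the parent compound was determined.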

[5] = Selectivity ratio of Ki for mouse […] CB2 receptor to Ki for rat CB1 receptor
[6] = Selectivity ratio of Ki for human CB2 receptor to Ki for rat CB1 receptor
Cannabinoid receptor 1 [7] = target: T1, Cannabinoid receptor 1; experiment: Agonist activity at rat CB1 receptor expressed in HEK293 cells assessed as inhibition of forskolin-induced cAMP level; assay type: functional, cell-based
[8] = target: Cannabinoid receptor 1 (Rattus norvegicus) (UniProt P20272); experiment: Agonist activity at rat CB1 receptor expressed in HEK293 cells assessed as maximum inhibition of forskolin-induced cAMP level; assay type: functional, cell-based
Chain of Cannabinoid receptor 1 (Rattus norvegicus) (P20272 whole entry): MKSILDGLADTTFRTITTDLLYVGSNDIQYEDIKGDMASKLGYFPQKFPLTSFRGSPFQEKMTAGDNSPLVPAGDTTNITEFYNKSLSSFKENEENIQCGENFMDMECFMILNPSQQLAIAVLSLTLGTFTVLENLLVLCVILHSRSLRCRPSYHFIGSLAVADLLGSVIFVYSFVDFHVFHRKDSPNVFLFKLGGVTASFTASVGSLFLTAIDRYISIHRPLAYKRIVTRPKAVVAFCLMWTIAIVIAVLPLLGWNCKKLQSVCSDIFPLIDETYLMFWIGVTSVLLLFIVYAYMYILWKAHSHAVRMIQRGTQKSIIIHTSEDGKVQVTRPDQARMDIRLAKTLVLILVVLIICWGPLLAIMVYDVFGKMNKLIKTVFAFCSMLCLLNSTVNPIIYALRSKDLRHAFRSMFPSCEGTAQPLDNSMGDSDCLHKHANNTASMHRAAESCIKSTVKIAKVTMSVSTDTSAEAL

Chain of Cannabinoid receptor 2 (Mus musculus, UniProt P47936) (P47936 whole entry): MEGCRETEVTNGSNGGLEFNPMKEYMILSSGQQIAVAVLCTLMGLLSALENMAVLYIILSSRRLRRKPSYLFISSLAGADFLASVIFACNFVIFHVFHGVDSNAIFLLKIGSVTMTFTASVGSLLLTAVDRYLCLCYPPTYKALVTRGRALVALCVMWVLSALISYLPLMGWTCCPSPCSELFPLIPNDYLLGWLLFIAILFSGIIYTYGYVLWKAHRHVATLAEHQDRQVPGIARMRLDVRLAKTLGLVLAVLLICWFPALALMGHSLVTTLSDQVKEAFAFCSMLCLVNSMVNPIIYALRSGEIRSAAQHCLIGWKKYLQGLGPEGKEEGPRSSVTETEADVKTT
T1 sequence (P20272 whole entry): as the sequence (P20272 whole entry) above
Chain of Cannabinoid receptor 2 (Homo sapiens, UniProt P34972) (P34972 whole entry): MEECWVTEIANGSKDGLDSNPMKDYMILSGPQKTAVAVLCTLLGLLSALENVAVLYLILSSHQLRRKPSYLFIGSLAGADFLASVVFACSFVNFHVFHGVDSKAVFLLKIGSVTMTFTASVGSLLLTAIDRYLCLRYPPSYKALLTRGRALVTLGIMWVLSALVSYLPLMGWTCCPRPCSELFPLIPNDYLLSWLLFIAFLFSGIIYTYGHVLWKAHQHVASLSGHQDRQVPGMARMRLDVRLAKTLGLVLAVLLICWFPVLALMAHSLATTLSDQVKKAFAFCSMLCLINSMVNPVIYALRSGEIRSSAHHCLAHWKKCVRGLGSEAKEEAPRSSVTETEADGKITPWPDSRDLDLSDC

Structure (SMILES) | Ki (Cannabinoid receptor 2 [1]) [µM] | Ki (Cannabinoid receptor 2 [2]) [µM] | Ki (Cannabinoid receptor 1 [3]) [µM] | half-life [4] [min] | Ratio Ki [5] | Ratio Ki [6] | EC50 (Cannabinoid receptor 1 [7]) [µM] | inhibition [8] [%]
CCCCCCC(C)(C)c1cc(O)c2c(c1)OC(C)(C)[C@@H]1CCOC(=O)C[C@@H]21 | 0.094 | – | – | – | – | – | – | –
CCCCCc1cc(O)c2c(c1)OC(C)(C)[C@@H]1CCC(C)=C[C@@H]21 [DRONABINOL] | – | 0.04 | – | – | – | – | – | –
CCCCCCC(C)(C)c1cc(O)c2c(c1)OC(C)(C)[C@H](CCC(=O)O)[C@H]2CO | > 1 | > 1 | > 1 | 15.1 | – | – | – | –
CCCCCCC(C)(C)c1cc(O)c2c(c1)OC(C)(C)[C@@H]1CCC(=O)OC[C@@H]21 | 0.052 | 0.792 | 0.0046 | – | 170 | 11 | 0.184 | 41
CCCCCCC(C)(C)c1cc(O)c2c(c1)OC(C)(C)[C@H](CCO)[C@H]2CC(=O)O | > 1 | > 1 | > 1 | – | – | – | – | –
